Compound activity (PubChem)
Rows were chosen to be rich in hits. Some 4.6% of all compounds tested hit in one or more screens of this group.
TAAR1 agonist: human TAAR1 agonists, primary screen, Fluo-8 calcium fluorescence, CHO RD-HGA16 cells; Trace amine-associated receptor 1 (Homo sapiens), Q96RJ0; vehicle wells 0%, saturating PEA agonist 100%; activation, % at 3 µM; actives 0.99% (n = 360,000);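 active = activation above the mean activation of all test compounds in the run plus 3 SD, cut at about 38% in these data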
Target sequence (Q96RJ0 whole entry, looked up): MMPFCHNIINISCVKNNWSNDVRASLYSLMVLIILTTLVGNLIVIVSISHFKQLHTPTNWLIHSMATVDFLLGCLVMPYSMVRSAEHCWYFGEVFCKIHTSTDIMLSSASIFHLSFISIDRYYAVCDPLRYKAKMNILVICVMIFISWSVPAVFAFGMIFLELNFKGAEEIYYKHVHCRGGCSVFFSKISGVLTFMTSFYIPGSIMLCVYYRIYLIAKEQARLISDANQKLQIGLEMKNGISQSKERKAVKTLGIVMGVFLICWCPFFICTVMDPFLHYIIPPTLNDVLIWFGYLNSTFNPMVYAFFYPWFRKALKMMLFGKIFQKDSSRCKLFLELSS
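Test system: RD-HGA16 (CHO) cells co-expressing Gα16 and hTAAR1; dosing: one-point dosing at 3 µM (nominal); timing: 17-24 h seeding, 75 min 37 °C dye, 30 min RT; signal: kinetic Fluo-8 calcium fluorescence; read-out basis: % activation relative to PEA EC100 response; controls: DMSO and PEA EC100; replicates: n 1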
GPR7 antag: GPR7 receptor antagonists, primary screen, cell-based, fluorescence, single concentration. inhibition, % at 4.4 µM. actives 1.1% (n = 290,000). AID 1861, 2009. GPR7-expressing cells, fluorescence antagonist assay. Neuropeptides B/W receptor type 1 (Homo sapiens), P48145; in the data active = inhibition above about 16%, passing the limit was not always enough;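 also: cells stimulated with the agonist NPW; 0% = agonist with vehicle and 100% = vehicle without agonist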
OX1R antag-1: antagonists of human orexin 1 receptor (OX1R) | actives 1.8% (n = 330,000) | AID 485270, 2010 | inhibition, % at 6.6 µM | Orexin/Hypocretin receptor type 1 (Homo sapiens), O43613 | OX1R-expressing cells, FRET antagonist read-out; in the data active = inhibition mostly above about 38%, no sharp cut-off; inactive = mostly below about 40%;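 also: 0% = agonist challenge alone and 100% = reference antagonist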
TAAR1 antagonist: human TAAR1 antagonists, primary screen, Fluo-8 calcium fluorescence, CHO RD-HGA16 cells. antagonist. actives 1.5% (n = 360,000). Trace amine-associated receptor 1 (Homo sapiens), Q96RJ0. AID 624466, 2012. inhibition, % at 3 µM;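 active = inhibition above a per-plate cutoff, the mean inhibition of test compounds on that plate plus 3 SD, cut at about 49% in these data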;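 also: 0% = DMSO plus EC80 beta-PEA response and 100% = DMSO alone without agonist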
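Assay system: CHO-derived RD-HGA16 cells stably expressing human TAAR1 plus Gα16. Timing: 140 s kinetic read after compound, 140 s after agonist. Technique: kinetic Fluo-8 calcium fluorescence measurement. Measure: % inhibition of agonist calcium response.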
CHO parental Ca: ATP-evoked calcium signal inhibitors, parental CHO, primary screen, counter-screen for OX1R antagonist project, cell-based, fluorescence, Fluo-8 calcium dye; AID 463079, 2010; inhibition, % at 5.6 µM; parental CHO-K1, ATP-induced calcium, Fluo-8 fluorescence; actives 0.63% (n = 330,000);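 active = inhibition above that plate's mean sample inhibition plus 3 SD, cut at about 26% in these data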;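 also: 0% = ATP-challenged DMSO wells and 100% = DMSO wells without ATP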
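Material: parental CHO cells / Compound: single nominal dose of 5.6 µM per compound / Signal: Fluo-8 fluorescence / Replicates: singlicate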
OX1R antag-2: OX1R (HCRTR1) antagonists, primary screen, fluorescence, CHO/OX1R cells, Fluo-8 calcium, orexin A. Fluo-8 calcium fluorescence. inhibition, % at 5 µM. actives 0.43% (n = 330,000);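 active = inhibition above its plate's threshold, mean inhibition of all tested compounds on the plate plus 3 SD, cut at about 37% in these data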;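 also: 0% = orexin A challenge wells and 100% = SB-334867-A antagonist wells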
nonsel antag count: nonselective antagonists in TAAR1 counter-screen cells, counter-screen for hTAAR1 antagonist project, cell-based, fluorescence, calcium; shares compounds with TAAR1 antagonist; counterscreen cell line, antagonist mode; inhibition, % at 3 µM; actives 77% (n = 2,400); in the data active = inhibition above about 22%;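 also: CHO-Ga16 host cells stimulated with ATP at an EC80 level; 0% = agonist EC80 plus vehicle and 100% = vehicle without agonist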
TAAR1 ant conf: human TAAR1 antagonists, retest of hits, confirmation, cell-based, fluorescence; shares compounds with TAAR1 antagonist; TAAR1-expressing cells, fluorescence antagonist read-out; inhibition, % at 3 µM; actives 40% (n = 2,400); AID 651785, 2012; in the data active = inhibition above about 49%;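 also: CHO-Ga16 host cells challenged with agonist PEA near its EC80; 0% = agonist at EC80 plus vehicle and 100% = vehicle with no agonist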
Ga16 ag counter: calcium activation in Ga16-expressing cells, counter-screen for TAAR1 antagonist project, cell-based, fluorescence. shares compounds with TAAR1 antagonist. agonist counterscreen. activation, % at 3 µM. actives 18% (n = 2,400). AID 651953, 2012; in the data active = activation above about 12%;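 also: 0% = vehicle wells and 100% = saturating stimulus response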
TAAR1 ag count: TAAR1 activation by candidate antagonists – cell-based, fluorescence, counter-screen for TAAR1 antagonist project | shares compounds with TAAR1 antagonist | hTAAR1 cell line, agonist mode | activation, % at 3 µM | actives 2% (n = 2,400); in the data active = activation above about 37%;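 also: CHO cells stably expressing TAAR1 with calcium dye readout; 0% = DMSO vehicle and 100% = full agonist response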
* marks the source's active call; other numbers are inactive results; . = not tested or not shown.

SMILES	TAAR1 agonist	GPR7 antag	OX1R antag-1	TAAR1 antagonist	CHO parental Ca	OX1R antag-2	nonsel antag count	TAAR1 ant conf	Ga16 ag counter	TAAR1 ag count
CCN(CC(=O)Nc1c(F)cccc1F)C(=O)CSc1ccccc1	-2.0	.	23.9	96.9*	-13.8	-0.4	3.1	-2.8	5.0	10.5
O=C(COC(=O)CCc1nc2ccccc2s1)Nc1nc(-c2ccccc2)cs1	4.1	-8.7	7.0	55.1*	-11.2	-16.9	33.0*	36.9	4.4	7.2
O=C(NCCCN1CCOCC1)c1nn(-c2ccccc2)c(=O)c2ccccc12	1.0	.	11.2	-12.2	-5.7	-23.8	.	.	.	.
COc1ccc(Cc2nnc(NC(=O)Cc3cccs3)s2)cc1OC	-0.6	-11.5	21.6	57.4*	-17.8	-20.4	6.5	2.3	0.3	8.4
O=C(O)c1cccc(NC(=O)c2cn(-c3ccccc3)nc2-c2cc3ccccc3o2)c1	11.9	-4.1	16.3	63.7*	17.6	19.4	38.7*	42.2	6.4	4.5
COc1ccc(-c2nc3cccc(C)n3c2NCC2CCCO2)cc1O (centres undefined)	15.2	-2.9	28.6	65.1*	2.3	-16.7	26.7*	47.7	8.1	8.0
COc1ccc(/C=N/NC(=O)c2cc3cc(OC)c(OC)cc3[nH]2)cc1	2.8	7.9	37.4	1.0	-14.1	-23.1	.	.	.	.
O=C(NCc1ccco1)c1cccc(Nc2nc3ccc(Br)cc3[nH]2)c1	17.5	-9.4	19.1	55.5*	-26.2	-22.0	23.6*	27.1	5.0	11.9
Cc1cc(N2CCN(CC(C)(C)O)C[C@@H]2C)ccc1N1CCN(CC(C)(C)O)[C@H](C)C1	1.8	.	.	-34.0	.	.	.	.	.	.
CN1NC(=O)c2ccccc2NC1=S	-0.5	.	.	11.9	.	.	.	.	.	.
COc1cc(CN2C[C@@H](CO)O[C@@H](n3cnc4c(NCCCO)ncnc43)C2)cc(OC)c1OC	0.5	.	.	-7.4	.	.	.	.	.	.
CSc1ccc(CN2CCC2(C)C(=O)NCc2cccs2)cc1 (centres undefined)	-0.9	.	.	-11.0	.	.	.	.	.	.
CCc1nn(CC(=O)O)c(=O)c2ccccc12	1.7	-15.3	3.0	-19.9	-6.0	3.6	.	.	.	.
CCc1ccc(C(=O)NNC(=O)C2CC(=O)N(Cc3ccccc3)C2)cc1 (centres undefined)	2.6	.	13.0	-25.0	-10.1	-24.8	.	.	.	.
COc1ccc2c(c1OC)C(=O)N1c3ccccc3C(=O)N(c3ccccc3)C21 (centres undefined)	22.2	11.4	18.4	62.8*	-22.4	-24.0	32.3*	51.4*	12.2*	10.9
CCOC(=O)c1cc(-c2ccc(Cl)cc2)nc2c1c(C)nn2CCC#N	5.3	2.7	28.7	18.5	-8.3	-27.0	.	.	.	.
Cn1c(=O)ccc2ccccc21	0.1	.	.	7.7	.	.	.	.	.	.
